Data on seven compounds can be found in ChEMBL document CHEMBL6177935, “Design and synthesis of novel multi-target tetrabromophthalimides as CBS and Topo-II inhibitors and DNA intercalators” (RSC Med Chem, 2024).

The target in assay [1] is T1, DNA topoisomerase 2-beta (Homo sapiens, UniProt Q02880). In words: Inhibition of human topoisomerase IIB-mediated DNA fragmentation.
Another assay deals with HNO 97 cell line. In words: (§1) Growth inhibition of human HNO 97 cells at 100 ug/ml measured after 48 hrs by SRB assay relative to control. Format: functional. To be noted: dose 100.0 µg/ml, pooled result: one value given for 15 cell lines, strains, targets or settings. Put shortly: (§2)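 SRB screen on fifteen human cancer lines. Cells seeded at 3×10^3 per well and left 24 h to attach. A single concentration of 100 µg/mL was tested in triplicate wells for 48 h, with 1% v/v DMSO as vehicle control. Cells fixed in 20% TCA, stained with 0.4% SRB and read at 570 nm. Survival fraction = OD treated/OD control.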

The test system of another assay is HN. Put plainly: Growth inhibition of human HN cells at 100 ug/ml measured after 48 hrs by SRB assay relative to control. In kind it is functional. To be noted: dose 100.0 µg/ml, pooled result: one value given for 15 cell lines, strains, targets or settings. A digest of the protocol: as §2
The test system of another assay is MCF7. In words: Growth inhibition of human MCF7 cells at 100 ug/ml measured after 48 hrs by SRB assay relative to control. Format: functional. To be noted: dose 100.0 µg/ml, pooled result: one value given for 15 cell lines, strains, targets or settings. Put shortly: as §2
(In general: Sulforhodamine B stains cellular protein and so reports cell mass.)

For a further assay, the system named is MDA-MB-468. In words: Growth inhibition of human MDA-MB-468 cells at 100 ug/ml measured after 48 hrs by SRB assay relative to control. Format: functional. To be noted: dose 100.0 µg/ml, pooled result: one value given for 15 cell lines, strains, targets or settings. A digest of the protocol:
as §2

The next assay deals with Caco-2. In words: Growth inhibition of human Caco-2 cells at 100 ug/ml measured after 48 hrs by SRB assay relative to control. In kind it is functional. Particulars: dose 100.0 µg/ml, pooled result: one value given for 15 cell lines, strains, targets or settings. A digest of the protocol: as §2
In the next assay the test system is HCT-116. In words: Growth inhibition of human HCT-116 cells at 100 ug/ml measured after 48 hrs by SRB assay relative to control. In kind it is functional. Particulars: dose 100.0 µg/ml, pooled result: one value given for 15 cell lines, strains, targets or settings. Put shortly: as §2
Another assay has as its system HEp-2. In words: Growth inhibition of human HEp-2 cells at 100 ug/ml measured after 48 hrs by SRB assay relative to control. To be noted: dose 100.0 µg/ml, pooled result: one value given for 15 cell lines, strains, targets or settings. In kind it is functional. A digest of the protocol:
as §2

For a further assay, the system named is HepG2. In words: Growth inhibition of human HepG2 cells at 100 ug/ml measured after 48 hrs by SRB assay relative to control. In kind it is functional. Particulars: dose 100.0 µg/ml, pooled result: one value given for 15 cell lines, strains, targets or settings. Put shortly: as §2
The subject of a further assay is A-431. Put plainly: Growth inhibition of human A-431 cells at 100 ug/ml measured after 48 hrs by SRB assay relative to control. In kind it is functional. To be noted: dose 100.0 µg/ml, pooled result: one value given for 15 cell lines, strains, targets or settings. A digest of the protocol:
as §2

For a further assay, the system named is A-375. Put plainly: Growth inhibition of human A-375 cells at 100 ug/ml measured after 48 hrs by SRB assay relative to control. To be noted: dose 100.0 µg/ml, pooled result: one value given for 15 cell lines, strains, targets or settings. In kind it is functional. Put shortly:
as §2

For a further assay, the system named is NCI-H1299. In words: Growth inhibition of human NCI-H1299 cells at 100 ug/ml measured after 48 hrs by SRB assay relative to control. In kind it is functional. To be noted: dose 100.0 µg/ml, pooled result: one value given for 15 cell lines, strains, targets or settings. A digest of the protocol:
as §2

For another assay, the system named is A549. In words: Growth inhibition of human A549 cells at 100 ug/ml measured after 48 hrs by SRB assay relative to control. In kind it is functional. To be noted: dose 100.0 µg/ml, pooled result: one value given for 15 cell lines, strains, targets or settings. Put shortly: as §2
The test system of a further assay is PC-3. In words: Growth inhibition of human PC-3 cells at 100 ug/ml measured after 48 hrs by SRB assay relative to control. In kind it is functional. Particulars: dose 100.0 µg/ml, pooled result: one value given for 15 cell lines, strains, targets or settings. Put shortly: as §2
For the next assay, the system named is FaDu. In words: Growth inhibition of human FaDu cells at 100 ug/ml measured after 48 hrs by SRB assay relative to control. Format: functional. To be noted: dose 100.0 µg/ml, pooled result: one value given for 15 cell lines, strains, targets or settings. Put shortly: as §2
In the next assay the test system is HeLa. Put plainly: Growth inhibition of human HeLa cells at 100 ug/ml measured after 48 hrs by SRB assay relative to control. In kind it is functional. To be noted: dose 100.0 µg/ml, pooled result: one value given for 15 cell lines, strains, targets or settings. A digest of the protocol: as §2
The next assay has as its target Tubulin (Homo sapiens) (UniProt P68371+Q9H4B7+P0DPH7+P68366+Q13509+Q71U36+P04350+Q3ZCM7+P07437+P68363+Q9BQE3+Q6PEY2+Q13885+Q9BVA1+Q9BUF5). Put plainly: (§3) Inhibition of [3H]-colchicine binding to biotinylated-tubulin (unknown origin) measured after 45 mins by scintillation counting analysis. Format: protein-complex assay. A digest of the protocol:
(§4)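 Scintillation proximity assay run at 37 °C. Incubated 45 min at 37 °C, then the plate was read and percent inhibition calculated from raw counts.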

Assay [2] has as its target T1, DNA topoisomerase 2-beta. Put plainly: Inhibition of human topoisomerase IIB by sandwich ELISA.
The target in the next assay is Tubulin. The description is as §3. In kind it is protein-complex assay, Homo sapiens. Put shortly:
as §4

The nature of assay [3]: as §1. Format: functional, HNO 97 cell line. To be noted: HNO 97, 48 h, pooled result: one value given for 15 cell lines, strains, targets or settings, read-out: GI. A digest of the protocol: as §2

SMILES strings stand for the structures. Calls of active or inactive are those of the source. The calls are words filed in the database; no cut-off is given here.

T1 sequence (Q02880 whole entry, the tested form may be a part): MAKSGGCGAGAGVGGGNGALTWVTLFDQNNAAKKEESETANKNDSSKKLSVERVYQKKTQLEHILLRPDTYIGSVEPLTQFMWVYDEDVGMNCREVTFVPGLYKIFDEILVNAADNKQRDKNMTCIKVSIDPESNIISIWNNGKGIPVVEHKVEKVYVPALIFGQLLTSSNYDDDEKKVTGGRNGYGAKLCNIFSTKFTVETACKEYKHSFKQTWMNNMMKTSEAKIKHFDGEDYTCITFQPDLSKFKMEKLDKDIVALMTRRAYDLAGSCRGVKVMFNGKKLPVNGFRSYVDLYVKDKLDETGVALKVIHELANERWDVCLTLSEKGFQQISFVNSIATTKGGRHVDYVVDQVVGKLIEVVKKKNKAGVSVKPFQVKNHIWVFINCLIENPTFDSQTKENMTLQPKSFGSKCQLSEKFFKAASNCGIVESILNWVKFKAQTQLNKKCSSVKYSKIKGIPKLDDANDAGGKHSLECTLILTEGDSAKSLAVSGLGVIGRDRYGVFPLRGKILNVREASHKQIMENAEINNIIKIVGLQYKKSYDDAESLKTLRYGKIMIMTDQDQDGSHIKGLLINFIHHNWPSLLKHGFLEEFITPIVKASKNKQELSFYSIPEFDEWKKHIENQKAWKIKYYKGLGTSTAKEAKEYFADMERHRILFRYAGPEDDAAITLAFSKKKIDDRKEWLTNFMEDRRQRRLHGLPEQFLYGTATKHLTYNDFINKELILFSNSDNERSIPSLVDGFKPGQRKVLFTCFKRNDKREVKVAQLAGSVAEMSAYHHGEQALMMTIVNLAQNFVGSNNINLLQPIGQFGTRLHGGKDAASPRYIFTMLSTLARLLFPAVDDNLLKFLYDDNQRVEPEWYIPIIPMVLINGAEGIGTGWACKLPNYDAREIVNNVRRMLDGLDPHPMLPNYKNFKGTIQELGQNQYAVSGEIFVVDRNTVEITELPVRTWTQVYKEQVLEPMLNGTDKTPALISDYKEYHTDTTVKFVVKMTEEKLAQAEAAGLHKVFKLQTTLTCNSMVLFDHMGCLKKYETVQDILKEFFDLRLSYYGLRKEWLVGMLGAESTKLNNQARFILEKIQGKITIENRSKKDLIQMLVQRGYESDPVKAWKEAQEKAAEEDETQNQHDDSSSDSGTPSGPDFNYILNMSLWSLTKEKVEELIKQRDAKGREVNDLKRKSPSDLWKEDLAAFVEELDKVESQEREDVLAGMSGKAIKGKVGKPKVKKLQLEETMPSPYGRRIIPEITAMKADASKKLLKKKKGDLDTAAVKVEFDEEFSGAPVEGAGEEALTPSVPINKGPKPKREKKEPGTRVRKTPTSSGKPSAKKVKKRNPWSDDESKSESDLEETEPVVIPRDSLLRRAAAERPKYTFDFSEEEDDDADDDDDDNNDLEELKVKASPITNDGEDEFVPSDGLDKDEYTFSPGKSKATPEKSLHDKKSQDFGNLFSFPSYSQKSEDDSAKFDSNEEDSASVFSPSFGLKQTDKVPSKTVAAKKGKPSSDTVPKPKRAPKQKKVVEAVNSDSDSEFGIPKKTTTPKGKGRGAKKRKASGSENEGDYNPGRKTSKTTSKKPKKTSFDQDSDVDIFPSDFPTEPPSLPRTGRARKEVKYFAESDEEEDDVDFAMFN

As for `COc1cc([C@@H]2c3cc4c(cc3[C@@H](O[C@@H]3O[C@@H]5CO[C@@H](C)O[C@H]5[C@H](O)[C@H]3O)[C@H]3COC(=O)[C@H]23)OCO4)cc(OC)c1O`, on DNA topoisomerase 2-beta [1], the inhibition result was “Active”.
For the compound `O=C1c2c(Br)c(Br)c(Br)c(Br)c2C(=O)N1c1nnn[nH]1`, the “growth inhibition (GI)” value in the assay with HNO 97 cell line, with HN, in the assay with MCF7, in the assay with MDA-MB-468, with Caco-2 and in the assay with HCT-116 was “Active” in each case. The “growth inhibition (GI)” value in the assay on HEp-2, with HepG2, with A-431, in the assay on A-375, in the assay on NCI-H1299 and in the assay with A549 was “Active” in each case. The “growth inhibition (GI)” value in the assay with PC-3, in the assay with FaDu and with HeLa was “Active” in each case. Also, the inhibition entry on Tubulin (Homo sapiens), on DNA topoisomerase 2-beta [2] and on DNA topoisomerase 2-beta [1] was “Active” throughout.
For the compound `CC(=O)n1c(-c2ccc(N3C(=O)c4c(Br)c(Br)c(Br)c(Br)c4C3=O)cc2)nc2ccccc21`, the “growth inhibition (GI)” value in the assay on HNO 97 cell line, with HN, in the assay on MCF7, with MDA-MB-468, in the assay on Caco-2 and with HCT-116 was “Active” each time. Moreover, the “growth inhibition (GI)” value in the assay on HEp-2, in the assay with HepG2, with A-431, in the assay on A-375, in the assay with NCI-H1299 and in the assay with A549 was “Active” in each case. Further, the “growth inhibition (GI)” value in the assay on PC-3, in the assay on FaDu and in the assay with HeLa was “Active” throughout. Moreover, the 50% inhibitory concentration (IC50) (commonly the concentration that gives 50% inhibition) at Tubulin is 6.94 µM. Further, the inhibition entry on DNA topoisomerase 2-beta [2] and at DNA topoisomerase 2-beta [1] was “Active” each time.
With `O=C1c2c(Br)c(Br)c(Br)c(Br)c2C(=O)N1c1nnc[nH]1`, the “growth inhibition (GI)” value in the assay on HNO 97 cell line, with HN, with MCF7, with MDA-MB-468, in the assay with Caco-2 and with HCT-116 was “Active” each time. Further, the “growth inhibition (GI)” value in the assay with HEp-2, in the assay on HepG2, with A-431, with A-375, with NCI-H1299 and in the assay on A549 was “Active” each time. Moreover, the “growth inhibition (GI)” value in the assay with PC-3, in the assay with FaDu and in the assay on HeLa was “Active” in each case. The inhibition entry on Tubulin (Homo sapiens) was “Active; Weak Inhibition Observed”. Further, the inhibition entry at DNA topoisomerase 2-beta [2] and at DNA topoisomerase 2-beta [1] was “Active” each time.
Take `O=C(O)[C@H](Cc1c[nH]c2ccccc12)N1C(=O)c2c(Br)c(Br)c(Br)c(Br)c2C1=O`: in assay [3], the inhibition of growth at 100 µg/mL was determined as 75.1%. At DNA topoisomerase 2-beta [2], the inhibition entry was “Active; Weak Inhibition Observed”. The inhibition result at DNA topoisomerase 2-beta [1] was “Active”.
For `COc1cccc2c1C(=O)c1c(O)c3c(c(O)c1C2=O)C[C@@](O)(C(=O)CO)C[C@@H]3O[C@H]1C[C@H](N)[C@H](O)[C@H](C)O1` [DOXORUBICIN], the inhibition of growth at 100 µg/mL in assay [3] is 70.2%. For the same compound, at DNA topoisomerase 2-beta [2], the midpoint of inhibition, the IC50, lay at 12.7 µM. Also, on DNA topoisomerase 2-beta [1], the inhibition result is “Active”.
Consider `CC(=O)NC(=S)NN1C(=O)c2c(Br)c(Br)c(Br)c(Br)c2C1=O`, for which the “growth inhibition (GI)” value in the assay with HNO 97 cell line, in the assay on HN, in the assay on MCF7, with MDA-MB-468, with Caco-2 and in the assay on HCT-116 was “Active” throughout. Further, the “growth inhibition (GI)” value in the assay on HEp-2, in the assay with HepG2, in the assay with A-431, in the assay on A-375, in the assay on NCI-H1299 and with A549 was “Active” each time. Besides, the “growth inhibition (GI)” value in the assay with PC-3, in the assay on FaDu and in the assay with HeLa was “Active” each time.
